# Measured values: ChEMBL document CHEMBL1153792, “Synthesis, characterization and evaluation of antibacterial activity of some thiazolo[3,2-b][1,2,4]triazole incorporating diphenylsulfone moieties” (2009)
# Assays:
# Type in all cases: functional
# [1] = system: Staphylococcus epidermidis; assay: Antimicrobial activity against Staphylococcus epidermidis ATCC 14990 after 18 to 24 hrs by liquid broth method
# Outline: (§1)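 Serial twofold dilution in Mueller–Hinton broth in 96-well format. Compounds were dissolved in DMSO and tested at final levels of 1024, 512, 256, 128, 64, 32, 16, 8, 4 and 2. Inoculum was a 0.5 McFarland suspension. Plates were incubated at 37 °C for 18–24 h. MIC was read by eye as the lowest concentration clearly inhibiting growth.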
# Citrobacter freundii = assay: Antimicrobial activity against Citrobacter freundii ATCC 8090 after 18 to 24 hrs by liquid broth method; outline: as §1
# Staphylococcus aureus = assay: Antimicrobial activity against Staphylococcus aureus ATCC 12600 after 18 to 24 hrs by liquid broth method; outline: as §1
# Acinetobacter baumannii = assay: Antimicrobial activity against Acinetobacter baumannii ATCC 19606 after 18 to 24 hrs by liquid broth method; outline: as §1
# Pseudomonas aeruginosa = assay: Antimicrobial activity against Pseudomonas aeruginosa ATCC 9027 after 18 to 24 hrs by liquid broth method; outline: as §1
# Enterococcus faecalis = assay: Antimicrobial activity against Enterococcus faecalis ATCC 19433 after 18 to 24 hrs by liquid broth method; outline: as §1
# Escherichia coli = assay: Antimicrobial activity against Escherichia coli ATCC 11775 after 18 to 24 hrs by liquid broth method; outline: as §1
# Bacillus cereus = assay: Antimicrobial activity against Bacillus cereus ATCC 14579 after 18 to 24 hrs by liquid broth method; outline: as §1
Structure (SMILES),MIC [1] [µg/mL],MIC (Citrobacter freundii) [µg/mL],MIC (Staphylococcus aureus) [µg/mL],MIC (Acinetobacter baumannii) [µg/mL],MIC (Pseudomonas aeruginosa) [µg/mL],MIC (Enterococcus faecalis) [µg/mL],MIC (Escherichia coli) [µg/mL],MIC (Bacillus cereus) [µg/mL]
O=C(CSc1nnc(-c2ccc(S(=O)(=O)c3ccccc3)cc2)[nH]1)c1ccccc1,64,128,64,64,128,256,64,128
O=S(=O)(c1ccc(Cl)cc1)c1ccc(-c2nc3scc(-c4ccc(Br)cc4)n3n2)cc1,> 1020,> 1020,512,128,> 1020,> 1020,> 1020,> 1020
O=C(CSc1nnc(-c2ccc(S(=O)(=O)c3ccc(Br)cc3)cc2)[nH]1)c1ccc(Br)cc1,64,128,128,64,128,128,64,256
O=S(=O)(c1ccc(Br)cc1)c1ccc(-c2nc3scc(-c4ccccc4)n3n2)cc1,64,128,128,64,128,256,64,256
O=C(CSc1nnc(-c2ccc(S(=O)(=O)c3ccccc3)cc2)[nH]1)c1ccc(Br)cc1,512,512,512,512,512,512,512,512
O=S(=O)(c1ccc(Br)cc1)c1ccc(-c2nc3scc(-c4ccc(Br)cc4)n3n2)cc1,64,128,128,64,128,256,64,256
O=S(=O)(c1ccccc1)c1ccc(-c2nc3scc(-c4ccccc4)n3n2)cc1,64,128,128,64,128,512,64,512
O=S(=O)(c1ccc(Br)cc1)c1ccc(-c2nnc(S)[nH]2)cc1,256,128,64,64,128,256,64,64
O=C(CSc1nnc(-c2ccc(S(=O)(=O)c3ccc(Br)cc3)cc2)[nH]1)c1ccccc1,64,128,128,64,128,256,64,128
O=C(CSc1nnc(-c2ccc(S(=O)(=O)c3ccc(Cl)cc3)cc2)[nH]1)c1ccccc1,64,128,64,64,64,256,64,64
O=C(CSc1nnc(-c2ccc(S(=O)(=O)c3ccc(Cl)cc3)cc2)[nH]1)c1ccc(Br)cc1,64,128,64,64,64,256,64,64
O=S(=O)(c1ccc(Cl)cc1)c1ccc(-c2nc3scc(-c4ccccc4)n3n2)cc1,> 1020,> 1020,> 1020,512,> 1020,> 1020,1020,> 1020
O=S(=O)(c1ccccc1)c1ccc(-c2nc3scc(-c4ccc(Br)cc4)n3n2)cc1,64,128,128,64,128,256,64,128
O=S(=O)(c1ccc(Cl)cc1)c1ccc(-c2nnc(S)[nH]2)cc1,1020,> 1020,1020,256,1020,> 1020,1020,1020
O=S(=O)(c1ccccc1)c1ccc(-c2nnc(S)[nH]2)cc1,> 1020,> 1020,512,256,> 1020,> 1020,512,1020
CC1(C)S[C@@H]2[C@H](NC(=O)[C@H](N)c3ccccc3)C(=O)N2[C@H]1C(=O)O [AMPICILLIN],0.064,2,0.5,–,–,0.5,–,–
CN(C)[C@@H]1C(O)=C(C(N)=O)C(=O)[C@@]2(O)C(O)=C3C(=O)c4c(O)cccc4[C@@](C)(O)[C@H]3C[C@@H]12 [TETRACYCLINE],24,1,0.19,1.5,12,32,1.5,0.094
